From ChEMBL document CHEMBL4513216, “Probing the Open Global Health Chemical Diversity Library for Multistage-Active Starting Points for Next-Generation Antimalarials” (ACS Infect Dis, 2020)

Assay: Toxicity liver stage against HepG2, at 10uM
Format: cell-based
Parameters: test concentration 10 uM, cell line HepG2-A16-CD81EGFP
Details: human, HepG2-A16-CD81EGFP cells; read-out: INHIBITION
How it was run: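 Uninfected HepG2-A16-CD81EGFP cells, 3 × 10^3 per well, 1536-well, plated on prespotted compound at 10 μM final, parasite-free screening media added to match infected plates; puromycin 10 μM positive, DMSO 0.5% negative; run in parallel with 48 h PbLuc assay at 37 °C, 5% CO2; viability by CellTiter-Glo luminescence, normalized to controls.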

SMILES | cytotoxicity at 10 µM [%]
CC(C)(C)n1ncc2c(=O)n(CC(=O)NCc3ccco3)cnc21 | -1.6
CC1(C)[C@H](Cc2cc(CN3CCCCC3)on2)C[C@@H]1NC(=O)C1CC1 | -8.17
CNc1oc(-c2ccc(S(=O)(=O)N(C)C)o2)nc1C#N | -5.96
CC1NC(=O)COC12CCN(C(=O)Cc1ccsc1)CC2 (stereo not given) | -5.73
CCN1C(=O)C2(CCOCC2)c2cc(NC(=O)c3cccn3C)ccc21 | -2.13
COc1cccc(-c2cnc(C3CCNCC3)cn2)c1 | -30.4
CCc1nnc(Nc2cccc(C3CCN(C(C)=O)CC3)n2)s1 | 0.579
COc1cccc(OCC(=O)N2CCOc3ccncc32)c1 | 7.68
CC(CN1CCOC1=O)NC(=O)c1cccc(Cl)c1Cl (stereo not given) | -3.26
CCC1(CC)CC(=O)N(CC(O)c2cccc(F)c2)C1=O (stereo not given) | -3.43
CN(CC(N)=O)CC1(c2ccc(Br)cc2)CC1 | 2.17
COc1ccc(CNC(=O)CCn2cc(C)cn2)cc1C | -4.27
COC(=O)N1CCCC(NC(=O)NCc2ccc(C)nc2)C1 (stereo not given) | -4.73
CCN(CC(=O)N(C)C)C(=O)c1nc(C)n(-c2ccccc2Cl)n1 | 7.3
Cc1sc(C(=O)O)cc1S(=O)(=O)Nc1c(F)cccc1-n1cccn1 | -1.37
Cc1cn(CC(=O)NC2CCN(C(C)C)CC2)c2ccccc12 | 0.0531
Cc1cc(NC(=O)N2CCCC2CN2CCOCC2)nn1C (stereo not given) | 1.63
COCCS(=O)(=O)Nc1ccc(-n2nccc2C(F)(F)F)cc1 | 1.26
COCCC(Cc1cccc(Br)c1)C(=O)N(C)C (stereo not given) | 13
O=C1CCc2cc(C(=O)NCc3ccc(Cl)s3)ccc2N1 | 3.65
CS(=O)(=O)CCSCc1cccc2cccnc12 | -6.64
OC(COCc1cccs1)Cn1cc(Br)cn1 (stereo not given) | 1.91
CCC(Nc1ccc(CCN2CCOCC2)cc1)C(N)=O (stereo not given) | 4.42

SMILES | cytotoxicity at 10 µM [%]
Cn1nc(C(=O)NCc2cccc(Cn3ccnc3)c2)ccc1=O | 8.53
COc1ccc(CN(C)c2ncc(S(N)(=O)=O)s2)c(OC)c1 | -2.03
CN(Cc1ccccc1F)C(=O)Cn1cc(NC(=O)C(C)(C)C)cn1 | 5.23
CCC(=O)Nc1ccc(C(C)NC(=O)COCCOC)cc1 (stereo not given) | -7.71
COC(=O)N1CCCCC1C(=O)N(C)Cc1cc(-c2cccnc2)no1 (stereo not given) | 0.83
O=C(CCn1cccn1)N1CC[C@@H](c2ccc3ccccc3c2)[C@H](O)C1 | 2.03
COCC(=O)N1CCCC(C(=O)NCc2cc(CC(C)C)on2)C1 (stereo not given) | 10.6
CN1CCN2CCN(Cc3ccccc3Cn3cccn3)CC2C1 (stereo not given) | -133
CCCn1nccc1C(=O)N1CCN(C2CCc3ccccc3C2)CC1 (stereo not given) | -130
Cc1n[nH]c(C)c1CN1CC[C@@H]2[C@@H](CCC(=O)N2CCc2c[nH]cn2)C1 | -3
COC[C@]1(O)CCN(Cc2cnc(N(C)C)nc2)CC1(C)C | -5.03
Cc1ccc(C)c(OCCN(C)C(=O)C2CCCN2C(N)=O)c1C (stereo not given) | -1.01
CC(=O)N[C@@H]1CN(Cc2nnc(-c3ccccc3)o2)C[C@H]1C(C)C | -0.598
CNc1cc(C)nc(-c2cc(NCCO)nc3[nH]ccc23)n1 | 5.85
CN1CCCC2(CCN(C(=O)CCn3cncn3)C2)C1=O (stereo not given) | -11
CCCc1cc(C(=O)N(C)Cc2cnc3ccccc3n2)n(C)n1 | -19.3
Cc1cnn(CC2CCCN2C(=O)c2ccc3nnc(C)n3c2)c1 (stereo not given) | -8.11
CC(=O)c1cccc(S(=O)(=O)N2CSCC2C(=O)NCC(F)(F)F)c1 (stereo not given) | 3.78
Cc1ccc(-c2nc(CN3CCCC(Cn4cncn4)C3)no2)cc1 (stereo not given) | -4.86
Fc1ccccc1CN1C[C@H](OCC2CCOCC2)[C@H]2OCCC[C@H]21 | -2.4
Cn1cccc1C(=O)N1CCO[C@@H]2CN(Cc3nccs3)C[C@@H]2C1 | -103
Cn1ccc(C(=O)NC2CCC23CCN(Cc2cnn(C)c2)CC3)c1 (stereo not given) | -146
